From PubChem BioAssay
Rows were chosen to be rich in hits. Some 3.1% of all compounds tested hit in one or more screens of this group.
MBD2 DNA inh: inhibitors of MBD2 binding to methylated DNA, primary screen, biochemical, TR-FRET, DNA-binding domain, human. Methyl-CpG-binding domain protein 2 (Homo sapiens), Q9UBB5. MBD2 binding to methylated oligonucleotide. inhibition, % at 4.4 µM. actives 0.31% (n = 370,000); in the data active = inhibition above about 13%
LEDGF integ inh: blockers of LEDGF/p75-dependent integrase strand transfer – biochemical, TR-FRET, high throughput, primary screen | TR-FRET IN-LEDGF/p75 DNA integration, Eu/Cy5 | inhibition, % at 3.7 µM | AID 743269, 2014 | HIV-1 integrase (with human LEDGF/p75) | actives 0.64% (n = 370,000);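 active = inhibition above the screen-wide mean plus 3 SD, cut at about 13% in these data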;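 note: signal is the Cy5 over europium emission ratio at 671 and 618 nm; 0% = plate median of compound wells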
UHRF1 MBD2 ctr: UHRF1 methylated DNA binding inhibitors, primary screen, counter-screen for MBD2 inhibitor project, biochemical, TR-FRET, human UHRF1, single concentration; AID 687016, 2013; inhibition, % at 4.4 µM; E3 ubiquitin-protein ligase UHRF1 (Homo sapiens), Q96T88; actives 0.75% (n = 370,000); UHRF1 binding to methylated oligo;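 note: UHRF1 SRA domain binding a hemimethylated CpG hairpin DNA probe; 0% = median of test compound wells and 100% = reference inhibitor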
Target sequence (Q96T88 whole entry, looked up, the tested form may be a part): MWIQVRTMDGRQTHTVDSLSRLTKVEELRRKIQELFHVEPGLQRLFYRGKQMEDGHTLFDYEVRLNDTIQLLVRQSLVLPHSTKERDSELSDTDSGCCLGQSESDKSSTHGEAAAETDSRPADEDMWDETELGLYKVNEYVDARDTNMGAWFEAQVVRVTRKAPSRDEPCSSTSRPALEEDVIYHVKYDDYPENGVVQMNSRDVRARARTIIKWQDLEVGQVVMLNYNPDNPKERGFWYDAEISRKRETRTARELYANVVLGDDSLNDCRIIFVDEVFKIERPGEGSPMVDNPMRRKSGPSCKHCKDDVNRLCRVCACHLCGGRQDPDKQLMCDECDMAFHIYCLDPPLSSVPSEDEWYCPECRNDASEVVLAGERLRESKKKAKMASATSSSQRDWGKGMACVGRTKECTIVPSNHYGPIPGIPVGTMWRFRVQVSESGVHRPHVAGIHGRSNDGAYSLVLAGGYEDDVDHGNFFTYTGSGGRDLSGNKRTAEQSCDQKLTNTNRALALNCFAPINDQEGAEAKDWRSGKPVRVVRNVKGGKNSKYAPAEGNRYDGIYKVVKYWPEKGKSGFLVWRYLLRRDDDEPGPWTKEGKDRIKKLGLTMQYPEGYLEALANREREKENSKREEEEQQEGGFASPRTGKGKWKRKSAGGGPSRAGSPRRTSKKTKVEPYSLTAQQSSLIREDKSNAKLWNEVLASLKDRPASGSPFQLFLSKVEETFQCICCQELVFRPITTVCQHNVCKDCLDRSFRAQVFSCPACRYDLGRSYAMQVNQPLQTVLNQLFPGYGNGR
rCAG RNA binder: binders of r(CAG) RNA repeats, primary screen, biochemical, fluorescence. AID 651821, 2012. actives 1.3% (n = 370,000). inhibition, % at 3 µM. r(CAG) RNA repeat, TO-PRO-1 dye displacement fluorescence;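 active = inhibition above the plate cutoff, the mean of all test compounds on that plate plus 3 SD, cut at about 35% in these data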;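 note: 0% = DMSO alone and 100% = 100 µM mitoxantrone as full dye displacement; higher means more dye released from RNA so lower well fluorescence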
CSN deneddyl inh: inhibitors of CSN-mediated cullin deneddylation, primary screen, biochemical, fluorescence polarization, uHTS; Purified CSN, SCF-Nedd8-OG deneddylation; inhibition, % at 12.5 µM; actives 0.38% (n = 360,000);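 active = pattern-corrected inhibition above about 35%, with an unprinted fluorescence ratio check between 0.5 and 1.5, limit read from the data, passing the limit was not always enough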;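 note: 0% = enzyme with substrate and 100% = substrate without enzyme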
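Assay system: purified human Csn5 enzyme expressed in HEK293T cells; Input: 0.24 nM Csn5 enzyme, final concentration; Reagent: 10 nM SCFSkp2-Nedd8OG; Compound dosing: 12.5 µM single point; Times: reaction 90 min, room temperature; Technique: fluorescence polarization readout.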
ATG4B inhibitor: ATG4B protease inhibitors, primary screen, biochemical, fluorescence, uHTS; Cysteine protease ATG4B (Homo sapiens), Q9Y4P1; ATG4B cleavage of LC3-PLA2, NBD-HPC fluorescence, 1 h; inhibition, % at 8.33 µM; actives 0.51% (n = 340,000); AID 504462, 2011; in the data active = inhibition above about 40%
rCAG bind conf: small molecules binding CAG repeat RNA – biochemical, fluorescence, confirmation; actives 70% (n = 4,300); AID 652065, 2013; r(CAG) RNA repeat, TO-PRO-1 dye displacement fluorescence; inhibition, % at 3 µM; shares compounds with rCAG RNA binder;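 active = inhibition above a per-plate cutoff, the mean inhibition of sample wells plus 3 SD, cut at about 35% in these data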;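 note: loss of TO-PRO-1 fluorescence as compound displaces dye from 1x1 AA loop RNA; 0% = DMSO only wells and 100% = 100 µM mitoxantrone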
dCAG dye counter: displacement of TO-PRO-1 from CAG DNA duplex, counter-screen for rCAG RNA repeat binder project, biochemical, fluorescence, TO-PRO-1 dye, d(CAG) DNA oligo. shares compounds with rCAG RNA binder. d(CAG) DNA oligo TO-PRO-1 dye displacement. inhibition, % at 3 µM. actives 94% (n = 4,300). AID 652068, 2013;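 active = inhibition above its plate's cutoff, the mean test-well inhibition plus 3 SD, cut at about 4.8% in these data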;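 note: 0% = DNA dye mix with DMSO and 100% = 100 µM mitoxantrone; hits displace the dye from DNA and so lower well fluorescence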
CSN5 deneddyl: Csn5 deneddylation inhibitors, confirmation, biochemical, fluorescence polarization, single concentration, SCF-Nedd8OG substrate. shares compounds with CSN deneddyl inh. actives 62% (n = 540). Csn5 deneddylation of SCF-Nedd8OG, 90 min. inhibition, % at 16.6 µM. AID 720654, 2013; in the data active = inhibition above about 50%;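 note: 0% = DMSO with enzyme and 100% = no enzyme wells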
MMP2 cntr CSN: MMP-2 protease inhibition counter-screen, confirmation, counter-screen for CSN deneddylation inhibitor project, biochemical, fluorescence, single concentration; shares compounds with CSN deneddyl inh; recombinant MMP-2, FRET substrate fluorescence, 60 min; inhibition, % at 16.6 µM; actives 33% (n = 540);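 active = corrected plate-normalized z-score of 5 or more, or -5 or less, or inhibition of 15% or more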;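 note: plate controls were DMSO wells with enzyme for no effect and buffer wells lacking MMP-2 for full effect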
Thrombin cntr: counter-screen for CSN deneddylation inhibitors: bovine thrombin inhibition; shares compounds with CSN deneddyl inh; bovine thrombin cleavage of Ub4-pepOG, fluorescence polarization; inhibition, % at 16.6 µM; actives 49% (n = 540);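 active = inhibition at or above a set limit, with a fluorescence interference ratio between 0.5 and a set maximum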
UHRF1 DNA bind: UHRF1 methylated DNA binding inhibitors, counter-screen for MBD2 inhibitor project, biochemical, TR-FRET, human UHRF1; UHRF1 binding to methylated oligonucleotide; actives 25% (n = 1,000); shares compounds with MBD2 DNA inh; inhibition, % at 4.4 µM;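 note: UHRF1 SRA domain binding a labeled hemimethylated CpG hairpin DNA; 0% = vehicle only and 100% = reference inhibitor with vehicle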
MBD2 DBD conf: inhibitors of MBD2 binding to methylated DNA, confirmation, biochemical, TR-FRET, DNA-binding domain, human. shares compounds with MBD2 DNA inh. TR-FRET MBD2-DBD binding to methylated oligonucleotide. inhibition, % at 4.4 µM. actives 26% (n = 1,000); in the data active = inhibition above about 14%
IN multimer up: HIV-1 IN multimer formation enhancers, counter-screen for LEDGF/p75 integration inhibitor project, biochemical, TR-FRET; shares compounds with LEDGF integ inh; TR-FRET HIV-1 integrase multimerization; activation, % at 7.7 µM; actives 17% (n = 2,000); in the data active = activation above about 8.9%
TR-FRET interf: TR-FRET optical interference artefacts, confirmation, artefact control for LEDGF/p75-dependent integration inhibitor project, biochemical, HIV-1 IN multimerization. AID 1053135, 2014. TR-FRET optical interference counterscreen. inhibition, % at 7.7 µM. shares compounds with LEDGF integ inh. 2,000 tested, under 10 active;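 active = inhibition above the mean over all tested compounds plus 3 SD, which no compound reached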;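 note: 0% = integrase with antibodies and DMSO and 100% = antibodies without integrase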
LEDGF integ conf: inhibitors of HIV-1 IN-LEDGF/p75 DNA integration, confirmation, biochemical, TR-FRET | shares compounds with LEDGF integ inh | AID 1053136, 2014 | inhibition, % at 3.7 µM | TR-FRET LEDGF/p75-dependent HIV-1 integration | actives 36% (n = 2,000); in the data active = inhibition above about 14%
* = called active by the depositor; x = not tested or not shown. Cut-off read from the data, not from the text of the source, unless noted: active = inhibition above about 21%; inactive = the rest.

SMILES	MBD2 DNA inh	LEDGF integ inh	UHRF1 MBD2 ctr	rCAG RNA binder	CSN deneddyl inh	ATG4B inhibitor	CSN5 deneddyl	MMP2 cntr CSN	Thrombin cntr	others
C#CCOCCOCCOCCNc1nc(N2CCN(C(=O)CCCCCCCCCCNC(=O)Cn3cc(CCCCCN)nn3)CC2)nc(N2CCN(C(=O)CCCCCCCCCCNC(=O)[C@@H](CCC(=O)O)n3cc(CCCCCN)nn3)CC2)n1	x	x	x	x	4	-8	x	x	x
CCOC(=O)[C@@]12CCCC3=C1N(CCC3)C(=O)[C@H]2CC(=O)N1CCSCC1	6	4	0	2	x	x	x	x	x
CCOc1ccc(S(=O)(=O)Nc2cc(SCC(=O)O)c(O)c3ccccc23)cc1	-4	25*	-6	36*	20	-21	x	x	x	rCAG bind conf=60*;dCAG dye counter=24*;IN multimer up=2;TR-FRET interf=-7;LEDGF integ conf=43*
CCOC(=O)C1=C(O)/C(=C\c2ccc(CNC(=O)C(=O)Nc3ccccc3)o2)N=C1C	6	25*	7	46*	41*	1	x	x	x	rCAG bind conf=39*;dCAG dye counter=19*;IN multimer up=10*;TR-FRET interf=-52;LEDGF integ conf=26*
O=C(/C=C/c1ccc(O)c([N+](=O)[O-])c1)c1ccc2ccccc2c1	44*	3	0	42*	9	-8	x	x	x	rCAG bind conf=78*;dCAG dye counter=39*;UHRF1 DNA bind=4;MBD2 DBD conf=-1
Cc1ccc2c(c1)N(CC(=O)NC1CCCCC1C)C(=O)CO2 (stereo unspecified)	2	0	0	-5	-4	-10	x	x	x
CCOC(=O)C1=C(C)N=c2s/c(=C/c3cccc([N+](=O)[O-])c3O)c(=O)n2C1c1cc(OC)c(OC)c(OC)c1 (stereo unspecified)	-4	6	4	34	3	-1	x	x	x
COc1ccc2nc(N3C(=O)C(O)=C(C(=O)c4ccco4)C3c3ccc(C)o3)sc2c1 (stereo unspecified)	-3	14*	0	54*	10	2	x	x	x	rCAG bind conf=59*;dCAG dye counter=19*;IN multimer up=2;TR-FRET interf=-12;LEDGF integ conf=9
CN(C(=O)[C@@H](C1CC1)[C@@H](O)c1ccc(Cl)cc1)c1ccccc1	-4	-1	3	-2	x	x	x	x	x
O=C(O)CN1C(=O)/C(=C2\C(=O)N(Cc3ccccc3Cl)c3ccccc32)SC1=S	2	-5	7	13	3	1	x	x	x
O=c1[nH][nH]c2c1C(c1ccc(F)cc1)OC(CCc1ccccc1)C2 (stereo unspecified)	-5	4	-8	18	-8	x	x	x	x
CC(=O)Nc1ccc(C(=O)/C=C/c2ccco2)cc1	1	28*	9	35*	11	10	x	x	x	rCAG bind conf=25;dCAG dye counter=13*;IN multimer up=12*;TR-FRET interf=-61;LEDGF integ conf=35*
CCOC(=O)[C@]12CCCC=C1N(CCCOC)C(=O)[C@@H]2CC(=O)N1CCN(C(=O)c2ccco2)CC1	-5	2	0	0	x	x	x	x	x
O=C(O)c1ccc(-n2cccc2/C=C2/NC(=O)N(c3cccc(Cl)c3)C2=O)cc1	39*	33*	81*	39*	35	5	x	x	x	rCAG bind conf=31;dCAG dye counter=8.8*;UHRF1 DNA bind=78*;MBD2 DBD conf=49*;IN multimer up=13*;TR-FRET interf=-63;LEDGF integ conf=31*
CCOc1ccc(Cc2c(C)[nH]c3ccc(C(=O)O)cc3c2=S)cc1	2	14*	3	36*	3	11	x	x	x	rCAG bind conf=32;dCAG dye counter=7.6*;IN multimer up=1;TR-FRET interf=-5;LEDGF integ conf=3
CCN(CC)c1ccc(C=Nc2ccc(N(C)C)cc2)c(O)c1	-6	34*	11	12	42*	-1	128*	-11	37*	IN multimer up=13*;TR-FRET interf=-45;LEDGF integ conf=4
CC(=O)Nc1ccc(S(=O)(=O)Nc2ccc(Nc3ccccc3)cc2)cc1	1	-5	0	15	1	-20	x	x	x
Oc1csc(Cc2nc(-c3ccc(-c4ccccc4)cc3)cs2)n1	-2	5	1	9	9	-6	x	x	x
COC(=O)c1ccc2nc(-c3ccc(F)cc3)c(Cc3ccccc3C(F)(F)F)n2c1	-2	4	5	9	0	x	x	x	x
